According to ChEMBL document CHEMBL4715736, “Identification of anticancer agents based on the thieno[2,3-b]pyridine and 1H-pyrazole molecular scaffolds” (2016):

Experiments:
Assay type in all cases: functional
Malme-3M [1] = assay: Growth inhibition of human Malme-3M cells assessed as cell growth at 0.01 uM incubated for 48 hrs by sulforhodamine B assay relative to control; conditions: read-out: Activity
MDA-MB-468 = assay: Growth inhibition of human MDA-MB-468 cells assessed as cell growth at 0.01 uM incubated for 48 hrs by sulforhodamine B assay relative to control; conditions: read-out: Activity
NCI-H460 [2] = assay: Growth inhibition of human NCI-H460 cells assessed as cell growth at 1 uM incubated for 48 hrs by sulforhodamine B assay relative to control; conditions: read-out: Activity
NCI-H522 [3] = assay: Growth inhibition of human NCI-H522 cells assessed as cell growth at 1 uM incubated for 48 hrs by sulforhodamine B assay relative to control; conditions: read-out: Activity
TK-10 [4] = assay: Growth inhibition of human TK-10 cells assessed as cell growth at 1 uM incubated for 48 hrs by sulforhodamine B assay relative to control; conditions: read-out: Activity
MOLT-4 = assay: Growth inhibition of human MOLT-4 cells assessed as cell growth at 10 uM incubated for 48 hrs by sulforhodamine B assay relative to control; conditions: read-out: Activity
How it was run: (§1)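 Submitted to the NCI Developmental Therapeutics Program for the NCI60 human tumour cell line panel. First screen at a single 10 µM concentration. Read-out is growth relative to untreated control cells set at 100%.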

SR = assay: Growth inhibition of human SR cells assessed as cell growth at 10 uM incubated for 48 hrs by sulforhodamine B assay relative to control; conditions: read-out: Activity
How it was run: (§2)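 Run by the NCI Developmental Therapeutics Program as part of its 60-line human tumour panel. Each compound tested at a single 10 µM dose. Growth expressed as % relative to untreated control cells (100%).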

HOP-62 = assay: Growth inhibition of human HOP-62 cells assessed as cell growth at 10 uM incubated for 48 hrs by sulforhodamine B assay relative to control; conditions: read-out: Activity; how it was run: as §1
NCI-H226 = assay: Growth inhibition of human NCI-H226 cells assessed as cell growth at 10 uM incubated for 48 hrs by sulforhodamine B assay relative to control; conditions: read-out: Activity; how it was run: as §1
NCI-H460 [5] = assay: Growth inhibition of human NCI-H460 cells assessed as cell growth at 10 uM incubated for 48 hrs by sulforhodamine B assay relative to control; conditions: read-out: Activity; how it was run: as §1
NCI-H522 [6] = assay: Growth inhibition of human NCI-H522 cells assessed as cell growth at 10 uM incubated for 48 hrs by sulforhodamine B assay relative to control; conditions: read-out: Activity; how it was run: as §1
HCT-116 = assay: Growth inhibition of human HCT-116 cells assessed as cell growth at 10 uM incubated for 48 hrs by sulforhodamine B assay relative to control; conditions: read-out: Activity; how it was run: as §1
HCT-15 = assay: Growth inhibition of human HCT-15 cells assessed as cell growth at 10 uM incubated for 48 hrs by sulforhodamine B assay relative to control; conditions: read-out: Activity; how it was run: as §1
HT-29 = assay: Growth inhibition of human HT-29 cells assessed as cell growth at 10 uM incubated for 48 hrs by sulforhodamine B assay relative to control; conditions: read-out: Activity; how it was run: as §1
KM12 = assay: Growth inhibition of human KM12 cells assessed as cell growth at 10 uM incubated for 48 hrs by sulforhodamine B assay relative to control; conditions: read-out: Activity; how it was run: as §1
SNB-19 = assay: Growth inhibition of human SNB-19 cells assessed as cell growth at 10 uM incubated for 48 hrs by sulforhodamine B assay relative to control; conditions: read-out: Activity; how it was run: as §2
SNB-75 = assay: Growth inhibition of human SNB-75 cells assessed as cell growth at 10 uM incubated for 48 hrs by sulforhodamine B assay relative to control; conditions: read-out: Activity; how it was run: as §2
Malme-3M [7] = assay: Growth inhibition of human Malme-3M cells assessed as cell growth at 10 uM incubated for 48 hrs by sulforhodamine B assay relative to control; conditions: read-out: Activity; how it was run: as §1
M14 = assay: Growth inhibition of human M14 cells assessed as cell growth at 10 uM incubated for 48 hrs by sulforhodamine B assay relative to control; conditions: read-out: Activity; how it was run: as §1
SK-MEL-2 = assay: Growth inhibition of human SK-MEL-2 cells assessed as cell growth at 10 uM incubated for 48 hrs by sulforhodamine B assay relative to control; conditions: read-out: Activity; how it was run: as §2
SK-MEL-5 = assay: Growth inhibition of human SK-MEL-5 cells assessed as cell growth at 10 uM incubated for 48 hrs by sulforhodamine B assay relative to control; conditions: read-out: Activity; how it was run: as §2
UACC-257 = assay: Growth inhibition of human UACC-257 cells assessed as cell growth at 10 uM incubated for 48 hrs by sulforhodamine B assay relative to control; conditions: read-out: Activity; how it was run: as §2
SK-OV-3 [8] = assay: Growth inhibition of human SK-OV-3 cells assessed as cell growth at 10 uM incubated for 48 hrs by sulforhodamine B assay relative to control; conditions: read-out: Activity; how it was run: as §2
786-0 = assay: Growth inhibition of human 786-0 cells assessed as cell growth at 10 uM incubated for 48 hrs by sulforhodamine B assay relative to control; conditions: read-out: Activity
How it was run: (§3)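 NCI Developmental Therapeutics Program NCI60 panel. Compounds that were active in the 10 µM one-dose screen went on to dose–response testing. Growth at each concentration is expressed relative to untreated control (100%). GI50 (concentration giving 50% of maximal inhibition of proliferation) and TGI (concentration giving total growth inhibition) were derived from the curves.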

A498 = assay: Growth inhibition of human A498 cells assessed as cell growth at 10 uM incubated for 48 hrs by sulforhodamine B assay relative to control; conditions: read-out: Activity; how it was run: as §3
CAKI-1 = assay: Growth inhibition of human CAKI-1 cells assessed as cell growth at 10 uM incubated for 48 hrs by sulforhodamine B assay relative to control; conditions: read-out: Activity; how it was run: as §3
RXF 393 = assay: Growth inhibition of human RXF 393 cells assessed as cell growth at 10 uM incubated for 48 hrs by sulforhodamine B assay relative to control; conditions: read-out: Activity; how it was run: as §2
SN12C = assay: Growth inhibition of human SN12C cells assessed as cell growth at 10 uM incubated for 48 hrs by sulforhodamine B assay relative to control; conditions: read-out: Activity; how it was run: as §2
TK-10 [9] = assay: Growth inhibition of human TK-10 cells assessed as cell growth at 10 uM incubated for 48 hrs by sulforhodamine B assay relative to control; conditions: read-out: Activity; how it was run: as §2
UO-31 = assay: Growth inhibition of human UO-31 cells assessed as cell growth at 10 uM incubated for 48 hrs by sulforhodamine B assay relative to control; conditions: read-out: Activity; how it was run: as §2
BT-549 [10] = assay: Growth inhibition of human BT-549 cells assessed as cell growth at 10 uM incubated for 48 hrs by sulforhodamine B assay relative to control; conditions: read-out: Activity
How it was run: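 NCI Developmental Therapeutics Program NCI60 human tumour cell line panel, one-dose primary screen with every compound at 10 µM. Growth is expressed as % of untreated control cells (100%).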

BT-549 [11] = assay: Growth inhibition of human BT-549 cells assessed as cell growth at 100 uM incubated for 48 hrs by sulforhodamine B assay relative to control; conditions: read-out: Activity
SF-539 = assay: Growth inhibition of human SF-539 cells incubated for 48 hrs by sulforhodamine B assay
How it was run: (§4)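 NCI DTP 60-line human tumour panel. Dose-response curves were run only for ligands active in the initial 10 µM screen. GI50 (concentration giving 50% of maximal inhibition of proliferation) and TGI (concentration giving total growth inhibition) were derived from these curves.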

SK-OV-3 [12] = assay: Growth inhibition of human SK-OV-3 cells incubated for 48 hrs by sulforhodamine B assay; how it was run: as §4
[13] = read-out: LC50 (the source's name)

Question: Which results are given for `CCc1ccccc1NC(=O)c1sc2nc3c(cc2c1N)C(=O)CCC3`?
Answer: growth at 0.01 µM (Malme-3M [1]): 100%; growth at 0.01 µM (MDA-MB-468): 91%; growth at 1 µM (NCI-H460 [2]): 9%; growth at 1 µM (NCI-H522 [3]): 34%; growth at 1 µM (TK-10 [4]): 55%; growth at 10 µM (MOLT-4): 24.4%; growth at 10 µM (SR): 9.38%; growth at 10 µM (HOP-62): 35.5%; growth at 10 µM (NCI-H226): 64%; growth at 10 µM (NCI-H460 [5]): 6.42%; growth at 10 µM (NCI-H522 [6]): -11.6%; growth at 10 µM (HCT-116): 24%; growth at 10 µM (HCT-15): 29%; growth at 10 µM (HT-29): 6%; growth at 10 µM (KM12): 21%; growth at 10 µM (SNB-19): 35%; growth at 10 µM (SNB-75): -15.4%; growth at 10 µM (Malme-3M [7]): 60.8%; growth at 10 µM (M14): 5%; growth at 10 µM (SK-MEL-2): 19.9%; growth at 10 µM (SK-MEL-5): 17%; growth at 10 µM (UACC-257): 60%; growth at 10 µM (SK-OV-3 [8]): 30%; growth at 10 µM (786-0): 35.1%; growth at 10 µM (A498): -9.7%; growth at 10 µM (CAKI-1): 29.9%; growth at 10 µM (RXF 393): -4%; growth at 10 µM (SN12C): 40%; growth at 10 µM (TK-10 [9]): 54.7%; growth at 10 µM (UO-31): 44.5%; growth at 10 µM (BT-549 [10]): 48%; growth at 100 µM (BT-549 [11]): 11%; GI50 (SF-539): 0.335 µM; TGI (SF-539): 2.69 µM; CC50 (SF-539; [13]): > 100 µM; GI50 (SK-OV-3 [12]): 0.537 µM; TGI (SK-OV-3 [12]): 75.7 µM; CC50 (SK-OV-3 [12]; [13]): > 100 µM
